Laboratory results reported in ChEMBL document CHEMBL1138888, “Activity of and initial mechanistic studies on a novel antileishmanial agent identified through in silico pharmacophore development and database searching” (J Med Chem, 2006).
Active and inactive are the calls of the source. The calls are words filed in the database; no cut-off is given here.

Tests used:
Leishmania donovani [1] = assay: Antileishmanial activity against Leishmania donovani axenic amastigotes; format: functional, organism-based
Method in brief: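 L. donovani axenic amastigotes (MHOM/SD/62/1S-CL2D), adapted from promastigotes and kept at 37 °C in amastigote medium. 6 × 10^4 cells per well, 2-fold compound dilution series, 3 days at 37 °C in 5% CO2. Growth read by tetrazolium (CellTiter) absorbance at 490 nm. IC50 taken from a four-parameter dose-response fit; three or more separate experiments, error given as SD.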

Vero = assay: Antiproliferative activity against Vero cell; format: functional, cell-based; details: Chlorocebus sabaeus
Method in brief: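 Vero cells grown in alpha-MEM with Glutamax-I, 10% heat-inactivated FBS, penicillin/streptomycin. 1 × 10^3 cells per well seeded with compounds over a 2-fold dilution series, run like the amastigote assay: 3 days at 37 °C, humidified, 5% CO2. Growth read by tetrazolium (CellTiter) absorbance at 490 nm. IC50 from four-parameter dose-response fit; three or more separate experiments.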

Leishmania mexicana [2] = assay: Reduction in Leishmania mexicana infection in mouse J774 macrophage at 4 uM; format: functional; parameters: scale not given: the % may be the effect or the level left
Method in brief: (§1)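 J774 macrophages (1 × 10^5 per well) allowed to adhere overnight, then infected with 1 × 10^6 L. mexicana promastigotes (MNYC/BCZ/62/M379) overnight at 33 °C. After washing, treated with compound or 1% DMSO vehicle for 3 days at 33 °C, methanol-fixed and Giemsa-stained. Percent reduction of infection is relative to controls; average ± range of two experiments.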

Leishmania sp. = assay: Inhibition of Leishmania tarentolae tubulin assembly; format: functional
Method in brief: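 Purified L. tarentolae tubulin at 1.5 mg/mL in […] pH 6.9 with 1 mM MgCl2, 1 mM EGTA, 10% DMSO and 1 mM GTP, incubated at 30 °C with or without compound (2 or 20 µM tested). Assembly followed as turbidity at 351 nm.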

Leishmania donovani [3] = assay: Cell cycle arrest in Leishmania donovani promastigotes by accumulation at G2/S phase at 2 uM; format: functional, organism-based; details: in the assay text read “G2/M phase” for “G2/S phase”
Method in brief: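 L. donovani promastigotes at 5 × 10^6 cells/mL in RPMI-based promastigote medium with 10% HI-FBS, treated or given vehicle (1% DMSO) for 2 days at 25 °C. Cells then methanol-fixed and stained with propidium iodide (10 µg/mL) with Triton X-100 and RNase A. DNA content per cell measured by flow cytometry; histograms representative of three experiments.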

Leishmania mexicana [4] = assay: Reduction in Leishmania mexicana infection in mouse J774 macrophage at 8 uM; format: functional; parameters: scale not given: the % may be the effect or the level left; method in brief: as §1
Leishmania mexicana [5] = assay: Reduction in Leishmania mexicana infection in mouse J774 macrophage at 2 uM; format: functional; parameters: scale not given: the % may be the effect or the level left; method in brief: as §1
Leishmania donovani [6] = assay: Reduction in Leishmania donovani load in infected BALB/c mouse at 50 mg/kg/day, ip; format: functional; details: route intraperitoneal
Method in brief: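 BALB/c mice, 12 weeks old, infected i.v. (tail vein) with 1 × 10^7 hamster-spleen-derived L. donovani amastigotes. After 7 days, dosed i.p. daily for 5 days in 0.5% methylcellulose/0.1% Tween-80/10% DMSO in water; vehicle controls run. Killed 4 days after treatment. Liver burden scored as LDUs from Giemsa-stained smears; mean ± SD of five mice.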

Leishmania mexicana [7] = assay: Reduction in Leishmania mexicana infection in mouse J774 macrophage at 25 nM; format: functional; parameters: scale not given: the % may be the effect or the level left; method in brief: as §1
Leishmania mexicana [8] = assay: Reduction in Leishmania mexicana infection in mouse J774 macrophage at 125 nM; format: functional; parameters: scale not given: the % may be the effect or the level left; method in brief: as §1
Leishmania mexicana [9] = assay: Reduction in Leishmania mexicana infection in mouse J774 macrophage at 50 nM; format: functional; parameters: scale not given: the % may be the effect or the level left; method in brief: as §1

Structure (SMILES) | IC50 (Leishmania donovani [1]) | also measured
O=C1NC(=O)c2c1ccc(Sc1c(Cl)cccc1Cl)c2[N+](=O)[O-] | 60 µM | 
Cc1cc(C)c(-n2nnnc2SCc2ccc(C(F)(F)F)cc2)c(C)c1 | 32 µM | 
Cc1cc(S(=O)(=O)c2c([N+](=O)[O-])cc(C(F)(F)F)cc2[N+](=O)[O-])c(Cl)cc1Cl | 2.3 µM | IC50 (Vero): 24 µM
O=C(CSCc1cccc(C(F)(F)F)c1)c1ccc(OCc2ccc(F)cc2)cc1 | > 100 µM | 
Cc1cc(Sc2nnc3oc(O)cc(C)c2-3)c(C)cc1Cl | 39 µM | 
O=C(O)c1ccccc1C(=O)NCCNc1ccc(C(F)(F)F)cn1 | > 100 µM | 
O=[N+]([O-])c1ccc(Oc2c(Cl)cccc2Cl)c(Cl)c1Oc1c(Cl)cccc1Cl | 80 µM | 
C[C@@H]1[C@H](O)[C@@H](C)/C=C/C=C/C=C/C=C/C=C/C=C/C=C/[C@H](O[C@@H]2O[C@H](C)[C@@H](O)[C@H](N)[C@@H]2O)C[C@@H]2O[C@](O)(C[C@@H](O)C[C@@H](O)[C@H](O)CC[C@@H](O)C[C@@H](O)CC(=O)O[C@H]1C)C[C@H](O)[C@H]2C(=O)O [AMPHOTERICIN B] |  | Activity (Leishmania mexicana [7]): 44%; Activity (Leishmania mexicana [8]): 96%; Activity (Leishmania mexicana [9]): 76%
CSc1cccc(-n2c(S)nnc2CCc2ccc(O)cc2)c1 | > 100 µM | 
COc1cc(C2SCCS2)cc(Br)c1Oc1cc(C)c(C(F)(F)F)cc1[N+](=O)[O-] | > 100 µM | 
COc1ccccc1NC(=O)CSCc1cnc(C)c(O)c1O | > 100 µM | 
O=S(=O)(c1ccc(Cl)cc1)N1CCCN(Cc2ccc(Cl)cc2Cl)CC1 | 72 µM | 
Cc1cc(C(=O)O)c(Sc2nccn2-c2ccc(Cl)cc2Cl)nc1C#N | 21 µM | 
OC(CNCc1ccc(Cl)cc1Cl)Cn1c(-c2ccc(F)cc2)cc2ccccc21 (stereo not drawn) | 37 µM | 

Second part, led by results:

IC50 (Leishmania donovani [1]) | Structure (SMILES) | also measured
> 100 µM | COc1ccc([N+](=O)[O-])c(OC)c1C(=O)NCCCn1ccnc1 | 
0.5 µM | Cc1cc(Sc2c([N+](=O)[O-])cc(C(F)(F)F)cc2[N+](=O)[O-])c(Cl)cc1Cl | Activity (Leishmania mexicana [2]): 43%; Activity (Leishmania sp.): inactive; Activity (Leishmania donovani [3]): inactive; Activity (Leishmania mexicana [4]): 68%; Activity (Leishmania mexicana [5]): 13%; Activity (Leishmania donovani [6]): 1583; IC50 (Vero): 5.3 µM
66.6 µM | Cc1nc(-c2ccc(S(=O)(=O)Nc3ccc(Br)cc3Cl)s2)cs1 | 
5.6 µM | CCCCN(CCCC)c1c([N+](=O)[O-])cc(S(=O)(=O)Nc2ccc(F)cc2)cc1[N+](=O)[O-] | 
25 µM | O=S(=O)(Nc1ccc(Oc2ccc(C(F)(F)F)cc2)cc1)c1cc(Cl)c(Cl)cc1Cl | 
2.5 µM | CCCN(CCC)c1c([N+](=O)[O-])cc(S(=O)(=O)Nc2cccc(F)c2)cc1[N+](=O)[O-] | 
5.7 µM | CCCCN(CCCC)c1c([N+](=O)[O-])cc(S(=O)(=O)Nc2cccc(F)c2)cc1[N+](=O)[O-] | 
> 100 µM | COc1ccc(CCNc2ccc(C(F)(F)F)cc2[N+](=O)[O-])cc1OC | 
> 100 µM | CC(=O)c1ccc(OCc2ccc(Cl)c(Cl)c2)c([N+](=O)[O-])c1 | 
